Fh CTSL1 inh – Fasciola hepatica cathepsin L1 inhibitors, primary screen, counter-screen for PFM18AAP inhibitor project, biochemical, QFRET, fluorogenic peptide substrate. recombinant F. hepatica cathepsin L1, Z-Leu-Arg-MCA fluorescence. inhibition, % at 5.96 µM. 0.49% of 300,000 active;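 active = inhibition above the mean of all tested compounds plus 3 SD, set per screening campaign, cut at about 17% in these data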;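 note: 0% = plate median of test compound wells and 100% = 1 µM Z-Phe-Ala-diazomethylketone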
PP5 inh – PP5 phosphatase inhibitors, primary screen, biochemical, fluorescence; inhibition, % at 6.7 µM; Serine/threonine-protein phosphatase 5 (Homo sapiens), P53041; purified PP5c, OMFP substrate fluorescence; 0.18% of 320,000 active; AID 1987, 2009;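 active = inhibition above the campaign's mean inhibition across all tested compounds plus 3 SD, cut at about 9.5% in these data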;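 note: 0% = DMSO only and 100% = 100 µM cantharidin control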
Target sequence (P53041 whole entry, looked up): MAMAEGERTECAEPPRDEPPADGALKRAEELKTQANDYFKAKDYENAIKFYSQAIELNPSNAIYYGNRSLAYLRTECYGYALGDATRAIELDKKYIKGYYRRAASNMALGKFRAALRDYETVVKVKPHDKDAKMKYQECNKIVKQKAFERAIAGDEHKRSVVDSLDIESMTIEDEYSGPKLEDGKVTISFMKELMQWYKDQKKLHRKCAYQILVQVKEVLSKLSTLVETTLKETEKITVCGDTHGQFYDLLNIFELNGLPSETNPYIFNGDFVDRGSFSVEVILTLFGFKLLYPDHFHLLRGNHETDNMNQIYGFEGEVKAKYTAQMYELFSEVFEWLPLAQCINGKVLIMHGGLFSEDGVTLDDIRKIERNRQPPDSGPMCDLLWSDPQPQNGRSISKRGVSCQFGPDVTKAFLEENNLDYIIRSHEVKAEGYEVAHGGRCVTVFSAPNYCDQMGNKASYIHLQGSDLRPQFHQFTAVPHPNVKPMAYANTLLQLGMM
pCIP destab – p/CIP-EGFP fusion destabilizers, primary screen, fluorescence, F442A cells | AID 1984, 2009 | decrease of EGFP signal, % at 10 µM | 0.01% of 290,000 active | 16 h;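 active = EGFP signal decrease of at least 30% at 10 µM or well 3 SD below plate mean, unless failing retest; inactive = the rest, including hits failing retest or dose response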
JMJD2C inh – inhibitors of GASC-1 histone demethylase, primary screen, biochemical, fluorescence, DELFIA europium; GST-JMJD2C(1-420) H3K9me3 demethylation; inhibition, % at 2.35 µM; 0.069% of 330,000 active;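 active = more than half of a compound's replicate wells show inhibition beyond 50%, single wells judged on their own value; inconclusive = some, but no more than half, of replicates pass 50% inhibition; inactive = no replicate passes 50% inhibition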;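 note: signal counts dimethyl H3K9 product captured on neutravidin plate; 0% = median of DMSO wells and 100% = 0.3 times that DMSO median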
H9c2 protect – cardioprotection against H2O2-induced cell death, primary screen, uHTS, H9c2 cells, ATPLite luminescence | H9c2 cardiomyocytes, H2O2 injury protection, 2 h | protection from H2O2 cell death, % at 20 µM | 0.63% of 360,000 active;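 active = compounds giving at least 50% protection of heart cells from peroxide-induced death in the single-dose screen, raw or plate-pattern-corrected value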;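 note: 0% = DMSO wells with peroxide and 100% = DMSO wells without peroxide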
T cruzi repl – inhibitors of intracellular T. cruzi growth, primary screen, luminescence, NIH3T3 host cells. 1.4% of 300,000 active. inhibition, % (no concentration beside the values). T. cruzi beta-gal in NIH3T3, 90 h. AID 1885, 2009;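 active = mean inhibition across valid replicates above about 55%, limit read from the data; inconclusive = mean below that limit but half or more replicates reach it; inactive = mean below it, under half of replicates reach it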;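 note: signal also drops with host cell toxicity which is not excluded here; 0% = plate median of DMSO wells and 100% = zero luminescence signal; higher percent means less beta-gal luminescence so fewer parasites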
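Assay system: NIH/3T3 host cells with β-galactosidase reporter T. cruzi; input: 5,000 host fibroblasts per well; compound: single 50 nL compound addition per well in DMSO; timing: ≥90 h infection period, 3 h prior cell attachment; measured by: GalScreen β-gal luminescence, detergent lysis, 60 min; evaluation: percent inhibition of parasite-derived β-gal signal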
* = called active by the depositor. Most compounds without a hit are left out; they make up all but 2.4% or so of the library.

O=c1oc(-c2ccco2)nc2c1cnn2-c1ccccc1 was read as Fh CTSL1 inh 0, PP5 inh -1, pCIP destab -5, JMJD2C inh 2, H9c2 protect 51* and T cruzi repl -11.
For COC(=O)c1c(NC(=O)COc2ccc(Cl)cc2)sc2c1CC(C)(C)NC2(C)C the results were Fh CTSL1 inh 2, PP5 inh 6, pCIP destab -10, JMJD2C inh -15, H9c2 protect -17 and T cruzi repl 65*.
For CCC(C)NC(=O)c1cc(-c2ccc3c(c2)OCO3)on1 (stereo not drawn) the results were Fh CTSL1 inh 1, PP5 inh 0, pCIP destab -1, JMJD2C inh -7, H9c2 protect -8 and T cruzi repl 8.
For CC(/C=C(\NC(=O)c1ccccc1)C(=O)N=Nc1c(O)[nH]c2ccc(C)cc12)=C\c1ccccc1 the results were Fh CTSL1 inh 0, PP5 inh 1, pCIP destab -9, JMJD2C inh 1, H9c2 protect 62* and T cruzi repl 48.
O=C(NCc1cccc(Cl)c1)c1cccc2c(-c3cccnc3)coc12 was read as H9c2 protect 12.
C/C(=N\NC(=O)c1c[nH]c2ccccc12)c1ccccn1 was read as Fh CTSL1 inh -2, PP5 inh -1, pCIP destab -2, JMJD2C inh 2, H9c2 protect 17 and T cruzi repl 82*.
`O=C(COc1ccc(Cl)cc1Cl)N1CCCN(C(=O)COc2ccc(Cl)cc2Cl)CC1` gave Fh CTSL1 inh 2, PP5 inh 5, pCIP destab -4, JMJD2C inh -4, H9c2 protect 5 and T cruzi repl 60*.
`CC(C)(C)c1ccc(CNC(=O)C2CCCN2C(=O)Nc2ccccc2)cc1` (stereo not drawn) gave Fh CTSL1 inh 1, PP5 inh 1, pCIP destab -7, JMJD2C inh 1, H9c2 protect 11 and T cruzi repl 13.
`Fc1ccc(Nc2nc(NCc3ccco3)c3ccccc3n2)cc1` gave Fh CTSL1 inh 0, PP5 inh 3, pCIP destab -17, JMJD2C inh 52, H9c2 protect -20 and T cruzi repl 57*.
`Cc1ccc(C)c(Cn2c(O)c(N=NC(=S)Nc3ccccc3F)c3ccccc32)c1` gave Fh CTSL1 inh 0, PP5 inh -1, pCIP destab 0, JMJD2C inh -11, H9c2 protect 20 and T cruzi repl 67*.
For CCC1CCCCN1S(=O)(=O)c1ccc(NC(=O)c2nc(S(C)(=O)=O)ncc2Cl)cc1 (stereo not drawn) the results were Fh CTSL1 inh 1, PP5 inh 6, pCIP destab -42, JMJD2C inh 5, H9c2 protect -19 and T cruzi repl 40.
For CCC(CC)NC(=O)c1cc(S(=O)(=O)N2CCCCC2)ccc1N1CCOCC1 the results were PP5 inh 0, JMJD2C inh 0 and H9c2 protect 6.
COc1ccc(O)c(C(=O)c2cnc3nc4ccccc4n3c2)c1 was read as Fh CTSL1 inh -4, PP5 inh 3, pCIP destab -1, JMJD2C inh -6, H9c2 protect 61* and T cruzi repl 3.
`C=CCc1c(Cl)nc(C)nc1NCc1ccccc1` gave Fh CTSL1 inh -1, PP5 inh 3, pCIP destab -4, JMJD2C inh 26, H9c2 protect -15 and T cruzi repl 6.
COc1ccccc1CNC(=O)CN(C)CC(=O)Nc1ccccc1Br was read as JMJD2C inh -6 and H9c2 protect -5.
Nc1n[nH]c(N)c1N=Nc1ccc2c(c1)OCO2 was read as Fh CTSL1 inh 0, PP5 inh -1, pCIP destab -5, JMJD2C inh -6, H9c2 protect -9 and T cruzi repl 74*.
Screening Cc1nn(C(C)C)c(C)c1CN1CCCC(CCC(=O)NCc2ccccc2F)C1 (stereo not drawn) returned Fh CTSL1 inh 1, PP5 inh 1, pCIP destab -2, JMJD2C inh 18, H9c2 protect -2 and T cruzi repl 58*.
O=C(c1ccc(Cl)cc1)N1CCC(C(=O)N2CCCc3ccccc32)CC1 was read as Fh CTSL1 inh -2, PP5 inh 1, pCIP destab -16, JMJD2C inh -1, H9c2 protect 9 and T cruzi repl 2.
O=C(Cc1c(Cl)cccc1Cl)NCCc1ccc(Cl)cc1 was read as Fh CTSL1 inh -1, PP5 inh 2, pCIP destab -12, JMJD2C inh 11, H9c2 protect 1 and T cruzi repl 26.
For COC(=O)C(C(C)C)N(Cc1cc(OC)cc(OC)c1)S(=O)(=O)CCl (stereo not drawn) the results were H9c2 protect 0.
CC(C)n1nnnc1SCC(=O)NNC(=O)C1CCCCC1 was read as Fh CTSL1 inh 27*, PP5 inh 2, pCIP destab -8, JMJD2C inh -1, H9c2 protect 6 and T cruzi repl -1.
For Cc1ccc2nc(N(CCN(C)C)C(=O)c3cc(Cl)sc3Cl)sc2c1 the results were Fh CTSL1 inh 0, PP5 inh 2, pCIP destab 4, JMJD2C inh 0, H9c2 protect -4 and T cruzi repl 49.
`Cc1sc2ncnc(N3CCC(C(=O)N(C)CC(=O)Nc4ccccc4Cl)CC3)c2c1C` gave Fh CTSL1 inh 1, PP5 inh 2, pCIP destab -11, JMJD2C inh -11, H9c2 protect 46 and T cruzi repl 4.
`CCOc1ccc(-c2cnc(NCc3cccc4ccccc34)n2CCOC)cc1` gave Fh CTSL1 inh -1, PP5 inh 2, pCIP destab -3, JMJD2C inh 0, H9c2 protect -12 and T cruzi repl 72*.
`O=Cc1ccc2ccc3cccnc3c2n1` gave Fh CTSL1 inh -1, PP5 inh 0, pCIP destab -6, JMJD2C inh 14, H9c2 protect 44 and T cruzi repl -2.
Screening CN(C)S(=O)(=O)c1cccc(C(=O)Nc2cc(S(=O)(=O)N3CCOCC3)ccc2N2CCCC2)c1 returned H9c2 protect 5.
Screening COc1ccccc1-c1cc2nc(-c3ccccc3)cc(N3CCN(C(=O)c4ccoc4)CC3)n2n1 returned H9c2 protect 50*.
For C#CCOCCOCCOCCNc1nc(OC)nc(N2CCN(C(=O)[C@H](CCC(=O)O)n3cc(C(N)CO)nn3)CC2)n1 (stereo partly drawn) the results were Fh CTSL1 inh -3, PP5 inh 1, JMJD2C inh 1 and H9c2 protect 2.
Screening CCN1/C(=C\c2ccc3cc(C)ccc3[n+]2CC)Sc2cc(C)c(C)cc21 returned pCIP destab -166, JMJD2C inh 6, H9c2 protect -29 and T cruzi repl 64*.
